Activity calls are given as the source filed them. The rule behind the calls is not given here.
Experiments:
[1] = Cytotoxicity against african green monkey Vero E6 cells assessed as reduction in cell viability by MTT assay; type: toxicity, cell-based; conditions: chlorocebus sabaeus, Vero E6 cells (Vero C1008)
In short: (§1)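 MTT viability on HeLa or VeroE6 cells, run in parallel with the antiviral assays. CC50 from variable-slope sigmoidal dose–response regression.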

Staphylococcus aureus [2] = experiment: Bactericidal activity against Staphylococcus aureus ATCC 25923 assessed as reduction in microbial growth measured after 18 hrs by CLSI based broth microdilution method; type: functional
In short: (§2)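 MBC by CLSI broth microdilution in Mueller–Hinton medium, triplicate. Inoculum 5 × 10^4 CFU per well. Read after 18 h at 35 ± 2 °C.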

Staphylococcus aureus [3] = experiment: Bactericidal activity against methicillin-resistant Staphylococcus aureus ATCC 43300 assessed as reduction in microbial growth measured after 18 hrs by CLSI based broth microdilution method; type: functional
rhinovirus A16 [4] = experiment: microbe, parasite or virus in culture; conditions: Rhinovirus A, HeLa, 48 h
Pseudomonas aeruginosa [5] = experiment: Synergistic antibacterial activity against Pseudomonas aeruginosa ATCC 27853 incubated for 18 to 24 hrs in presence of colistin by broth microdilution method; type: functional; conditions: time 18-24 hrs
[6] = tested on: Staphylococcus epidermidis; experiment: Bactericidal activity against linezolid-resistant Staphylococcus epidermidis SI-1266 assessed as reduction in microbial growth measured after 18 hrs by CLSI based broth microdilution method; type: functional
enterovirus D68 = experiment: microbe, parasite or virus in culture; conditions: Enterovirus D, HeLa, 48 h
[7] = tested on: Staphylococcus epidermidis; experiment: Antibacterial activity against linezolid-resistant Staphylococcus epidermidis SI-1266 assessed as reduction in microbial growth measured after 18 hrs by CLSI based broth microdilution method; type: functional
In short: (§3)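 Gram-positive clinical isolates; compounds dissolved in DMSO (50 mg mL−1 stock) and diluted in medium; MIC by CLSI broth microdilution in Mueller–Hinton medium, inoculum 5 × 10^4 CFU per well, read after 18 h at 35 ± 2 °C; triplicate.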

Enterococcus faecalis [8] = experiment: Antibacterial activity against Enterococcus faecalis ATCC 29212 assessed as reduction in microbial growth measured after 18 hrs by CLSI based broth microdilution method; type: functional
In short: (§4)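 MIC by CLSI broth microdilution in Mueller–Hinton medium, triplicate. Inoculum 5 × 10^4 CFU per well. Compounds taken up in DMSO (50 mg mL−1 stock) and diluted in medium. Read after 18 h at 35 ± 2 °C.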

Zika virus = experiment: microbe, parasite or virus in culture; conditions: Vero C1008, 72 h
Enterococcus faecium [9] = experiment: Bactericidal activity against Vancomycin resistant Enterococcus faecium SI-3856B assessed as reduction in microbial growth measured after 18 hrs by CLSI based broth microdilution method; type: functional
[10] = tested on: Staphylococcus haemolyticus; experiment: Antibacterial activity against oxacillin-resistant Staphylococcus haemolyticus SI-6/2011 assessed as reduction in microbial growth measured after 18 hrs by CLSI based broth microdilution method; type: functional; in short: as §3
Enterococcus faecalis [11] = experiment: Bactericidal activity against Enterococcus faecalis ATCC 29212 assessed as reduction in microbial growth measured after 18 hrs by CLSI based broth microdilution method; type: functional; in short: as §2
Enterococcus faecium [12] = experiment: Bactericidal activity against Vancomycin resistant Enterococcus faecium SI-1831 assessed as reduction in microbial growth measured after 18 hrs by CLSI based broth microdilution method; type: functional
[13] = biological target: Phosphatidylinositol 4-kinase beta (Homo sapiens, UniProt Q9UBF8); experiment: Inhibition of recombinant full length his tagged PI4KB (unknown origin) incubated for 10 mins in presence of ATP by ADP-glo kinase assay
Enterococcus faecium [14] = experiment: Antibacterial activity against Vancomycin resistant Enterococcus faecium SI-3856B assessed as reduction in microbial growth measured after 18 hrs by CLSI based broth microdilution method; type: functional; in short: as §3
Escherichia coli [15] = experiment: Synergistic antibacterial activity against Escherichia coli CCUGT incubated for 18 to 24 hrs in presence of colistin by broth microdilution method; type: functional; conditions: time 18-24 hrs
Enterococcus faecium [16] = experiment: Antibacterial activity against Vancomycin resistant Enterococcus faecium SI-1831 assessed as reduction in microbial growth measured after 18 hrs by CLSI based broth microdilution method; type: functional; in short: as §3
Streptococcus pyogenes [17] = experiment: Antibacterial activity against Streptococcus pyogenes ATCC 12344 assessed as reduction in microbial growth measured after 18 hrs by CLSI based broth microdilution method; type: functional; in short: as §4
[18] = Cytotoxicity against human HeLa cells assessed as reduction in cell viability by MTT assay; type: toxicity, cell-based; in short: as §1
Escherichia coli [19] = experiment: Synergistic antibacterial activity against colistin resistant mcr-positive Escherichia coli SI-63 incubated for 18 to 24 hrs in presence of colistin by broth microdilution method; type: functional; conditions: time 18-24 hrs
In short: (§5)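 Minimum antibacterial concentration (MAC) by broth microdilution in Mueller–Hinton medium with a fixed subinhibitory colistin concentration of 2 μg mL−1 against colistin-resistant Gram-negative clinical isolates; inoculum 5 × 10^4 CFU per well, 35 ± 2 °C; triplicate.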

Enterococcus faecium [20] = experiment: Bactericidal activity against Vancomycin/teicoplanin resistant Enterococcus faecium SI-759 assessed as reduction in microbial growth measured after 18 hrs by CLSI based broth microdilution method; type: functional
Streptococcus pyogenes [21] = experiment: Bactericidal activity against Streptococcus pyogenes ATCC 12344 assessed as reduction in microbial growth measured after 18 hrs by CLSI based broth microdilution method; type: functional; in short: as §2
Staphylococcus warneri [22] = experiment: Antibacterial activity against oxacillin-resistant Staphylococcus warneri SI-5/2011 assessed as reduction in microbial growth measured after 18 hrs by CLSI based broth microdilution method; type: functional; in short: as §3
Acinetobacter baumannii [23] = experiment: Synergistic antibacterial activity against colistin/carbapenem resistant MDR Acinetobacter baumannii N50 incubated for 18 to 24 hrs in presence of colistin by broth microdilution method; type: functional; conditions: time 18-24 hrs; in short: as §5
Acinetobacter baumannii [24] = experiment: Synergistic antibacterial activity against Acinetobacter baumannii ATCC 17978 incubated for 18 to 24 hrs in presence of colistin by broth microdilution method; type: functional; conditions: time 18-24 hrs
Staphylococcus aureus [25] = experiment: Antibacterial activity against Staphylococcus aureus ATCC 25923 assessed as reduction in microbial growth measured after 18 hrs by CLSI based broth microdilution method; type: functional; in short: as §4
Enterococcus faecium [26] = experiment: Antibacterial activity against Vancomycin/teicoplanin resistant Enterococcus faecium SI-759 assessed as reduction in microbial growth measured after 18 hrs by CLSI based broth microdilution method; type: functional; in short: as §3
Staphylococcus aureus [27] = experiment: Antibacterial activity against methicillin-resistant Staphylococcus aureus ATCC 43300 assessed as reduction in microbial growth measured after 18 hrs by CLSI based broth microdilution method; type: functional; in short: as §3
Staphylococcus warneri [28] = experiment: Bactericidal activity against oxacillin-resistant Staphylococcus warneri SI-5/2011 assessed as reduction in microbial growth measured after 18 hrs by CLSI based broth microdilution method; type: functional
Pseudomonas aeruginosa [29] = experiment: Synergistic antibacterial activity against colistin resistant MDR Pseudomonas aeruginosa SI-270 incubated for 18 to 24 hrs in presence of colistin by broth microdilution method; type: functional; conditions: time 18-24 hrs; in short: as §5
Bacillus subtilis [30] = experiment: Antibacterial activity against Bacillus subtilis ATCC 6633 assessed as reduction in microbial growth measured after 18 hrs by CLSI based broth microdilution method; type: functional; in short: as §4
Klebsiella pneumoniae = experiment: Synergistic antibacterial activity against Klebsiella pneumoniae ATCC 13833 incubated for 18 to 24 hrs in presence of colistin by broth microdilution method; type: functional; conditions: time 18-24 hrs
Bacillus subtilis [31] = experiment: Bactericidal activity against Bacillus subtilis ATCC 6633 assessed as reduction in microbial growth measured after 18 hrs by CLSI based broth microdilution method; type: functional; in short: as §2
rhinovirus A16 [32] = experiment: Antiviral activity against hRVA16 infected in human HeLa cells assessed as effect on RNA intracellular level at 5 uM pretreated for 1 hrs before infection and measured after 1 to 6 hrs post infection by time of addition assay; type: functional, organism-based; conditions: time 2-7 hrs
In short: (§6)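 Time of addition: HeLa cells infected with RVA16 at MOI 0.1. Compound at 5 μM added 1 h before, during, or 1, 2, 4 or 6 h after infection. At 24 h, cells lysed and intracellular viral RNA measured by RV-specific qPCR; supernatant titrated on HeLa cells.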

rhinovirus A16 [33] = experiment: Antiviral activity against 7 times N-(4'-(Trifluoromethyl)-2-((3-(trifluoromethyl)phenyl)amino)-[4,5'-bithiazol]-2'-yl)benzamide passaged resistance model of Human rhinovirus 16 infected in human HeLa cells assessed as inhibition of viral replication; type: functional, organism-based; conditions: Rhinovirus A
In short: (§7)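 HeLa cells infected with RVA16 and serially passaged under compound, supernatants harvested at extensive CPE (3–6 dpi), clarified and titrated on HeLa; each passage used prior virus at MOI 0.01, drug concentration doubled when possible; after 7 passages RNA sequenced. Antiviral read-out: HeLa at 33 °C, 48 h, VP3 immunostaining with HRP secondary; EC50 from variable-slope sigmoidal fit.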

rhinovirus A16 [34] = experiment: Antiviral activity against 7 times rupintrivir passaged resistance model of Human rhinovirus 16 infected in human HeLa cells assessed as inhibition of viral replication; type: functional, organism-based; conditions: Rhinovirus A; in short: as §7
rhinovirus A16 [35] = experiment: Antiviral activity against hRVA16 infected in human HeLa cells assessed as effect on release of infectious virus at 5 uM measured after 24 hrs post infection by time of addition assay; type: functional, organism-based; in short: as §6

Phosphatidylinositol 4-kinase beta, sequence (Q9UBF8 whole entry): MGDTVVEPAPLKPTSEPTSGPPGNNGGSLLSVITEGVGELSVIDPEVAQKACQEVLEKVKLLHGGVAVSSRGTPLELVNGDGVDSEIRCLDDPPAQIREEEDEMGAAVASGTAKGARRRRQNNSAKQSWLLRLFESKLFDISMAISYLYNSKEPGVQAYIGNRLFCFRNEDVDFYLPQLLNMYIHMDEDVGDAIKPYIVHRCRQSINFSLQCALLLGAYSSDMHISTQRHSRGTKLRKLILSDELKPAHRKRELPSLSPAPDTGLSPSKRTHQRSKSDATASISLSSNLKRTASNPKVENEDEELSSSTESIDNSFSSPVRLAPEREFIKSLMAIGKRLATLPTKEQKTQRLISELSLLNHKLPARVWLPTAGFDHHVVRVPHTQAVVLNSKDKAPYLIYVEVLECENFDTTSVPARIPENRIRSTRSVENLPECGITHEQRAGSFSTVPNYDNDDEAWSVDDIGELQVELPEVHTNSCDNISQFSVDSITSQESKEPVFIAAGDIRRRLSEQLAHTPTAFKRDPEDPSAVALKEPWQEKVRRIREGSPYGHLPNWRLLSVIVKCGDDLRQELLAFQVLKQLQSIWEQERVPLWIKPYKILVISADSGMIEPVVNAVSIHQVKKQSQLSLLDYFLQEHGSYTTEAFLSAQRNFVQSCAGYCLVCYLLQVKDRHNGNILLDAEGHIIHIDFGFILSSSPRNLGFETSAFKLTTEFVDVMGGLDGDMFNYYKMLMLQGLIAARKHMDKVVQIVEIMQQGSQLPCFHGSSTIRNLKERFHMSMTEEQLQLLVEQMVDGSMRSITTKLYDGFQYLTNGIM

CC(C)(C)C(=O)Nc1nc(C(F)(F)F)c(-c2csc(Nc3cccc(C(F)(F)F)c3)n2)s1
CC50 [1]: > 50 µM | MBC (Staphylococcus aureus [2]): 32 mg/L | MBC (Staphylococcus aureus [3]): 32 mg/L | IC50 (rhinovirus A16 [4]): 1.82 µM | MAC (Pseudomonas aeruginosa [5]): >64 µg/mL | MBC [6]: > 64 mg/L | IC50 (enterovirus D68): 8.37 µM | MIC [7]: 16 mg/L | MIC (Enterococcus faecalis [8]): 8 mg/L | IC50 (Zika virus): 11.5 µM | MBC (Enterococcus faecium [9]): > 64 mg/L | MIC [10]: > 64 mg/L | MBC (Enterococcus faecalis [11]): > 32 mg/L | MBC (Enterococcus faecium [12]): > 64 mg/L | IC50 ([13]; read-out: IC50): > 50 µM | MIC (Enterococcus faecium [14]): 4 mg/L | MAC (Escherichia coli [15]): 4 µg/mL | MIC (Enterococcus faecium [16]): 2 mg/L | MIC (Streptococcus pyogenes [17]): 4 mg/L | CC50 [18]: 46 µM | MAC (Escherichia coli [19]): 0.5 µg/mL | MBC (Enterococcus faecium [20]): 4 mg/L | MBC (Streptococcus pyogenes [21]): 4 mg/L | MIC (Staphylococcus warneri [22]): 4 mg/L | MAC (Acinetobacter baumannii [23]): 0.03 µg/mL | MAC (Acinetobacter baumannii [24]): 4 µg/mL | MIC (Staphylococcus aureus [25]): 8 mg/L | MIC (Enterococcus faecium [26]): 2 mg/L | MIC (Staphylococcus aureus [27]): 4 mg/L | MBC (Staphylococcus warneri [28]): 64 mg/L | MAC (Pseudomonas aeruginosa [29]): 2 µg/mL | MIC (Bacillus subtilis [30]): 4 mg/L | MAC (Klebsiella pneumoniae): 4 µg/mL | MBC (Bacillus subtilis [31]): 8 mg/L

O=C(Nc1nc(C(F)(F)F)c(-c2csc(Nc3cccc(C(F)(F)F)c3)n2)s1)c1ccccc1
CC50 [1]: 35.9 µM | IC50 (rhinovirus A16 [4]): 0.49 µM | MAC (Pseudomonas aeruginosa [5]): >64 µg/mL | IC50 (enterovirus D68): 1.11 µM | MIC (Enterococcus faecalis [8]): > 32 mg/L | IC50 (Zika virus): 4.62 µM | IC50 [13]: Not Active | MAC (Escherichia coli [15]): 2 µg/mL | MIC (Streptococcus pyogenes [17]): > 32 mg/L | CC50 [18]: > 50 µM | MAC (Escherichia coli [19]): 1 µg/mL | Activity (rhinovirus A16 [32]): Active | MAC (Acinetobacter baumannii [23]): 0.06 µg/mL | MAC (Acinetobacter baumannii [24]): 8 µg/mL | EC50 (rhinovirus A16 [33]): 4.32 µM | MIC (Staphylococcus aureus [25]): > 32 mg/L | EC50 (rhinovirus A16 [34]): 1.04 µM | MAC (Pseudomonas aeruginosa [29]): 16 µg/mL | Activity (rhinovirus A16 [35]): Active | MIC (Bacillus subtilis [30]): > 32 mg/L | MAC (Klebsiella pneumoniae): 64 µg/mL

CCOC(=O)/C=C/[C@H](C[C@@H]1CCNC1=O)NC(=O)[C@@H](CC(=O)[C@@H](NC(=O)c1cc(C)on1)C(C)C)Cc1ccc(F)cc1 [RUPINTRIVIR]
EC50 (rhinovirus A16 [4]): 0.002 µM | EC50 (rhinovirus A16 [33]): 0.005 µM | EC50 (rhinovirus A16 [34]): 0.014 µM

From ChEMBL document CHEMBL5532695, “4-Trifluoromethyl bithiazoles as broad-spectrum antimicrobial agents for virus-related bacterial infections or co-infections” (RSC Med Chem, 2024)
